An excerpt weighted towards active compounds, which were near 1.8% of everything screened.
Tn6 DDE FP = DD(E)-Tn6 binding inhibition, primary FP screen | Fibrin DD(E) TRITC-Tn6 fluorescence polarization displacement | AID 720509 | P02675 | 370,000 tested, 0.21% active | inhibition, % at 8.3 µM;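 active = inhibition above a per-campaign cutoff: mean of compounds within control limits plus 3 SD, cut at about 15% in these data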;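 also: 0% = median of all compound wells on the plate and 100% = blocking peptide control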
DDE Tn7 FP inh = DD(E)-Tn7 binding inhibition, primary FP screen; P02675; FP displacement of FITC-Tn7 peptide from fibrin DD(E); 0% = median of compound wells per plate; inhibition, % at 8.3 µM; 370,000 tested, 0.13% active; AID 720508;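 active = inhibition above the mean of compounds falling within the control limits plus 3 SD of them, cut at about 14% in these data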;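 also: 0% = plate median of compound wells and 100% = 10 µM Aha-Tn7 peptide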
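Assay system: Human fibrin DD(E) protein | Medium: Tris buffer with calcium and detergent, pH 7.8 | Reagent: 0.1 µM fluorescent Tn7 | Compound dosing: Single point at 8.3 µM | Times: 10 min preincubation, 3 h with tracer, room temperature | Detection: Fluorescence polarization of the labelled Tn7 tracer | Controls: Aha-Tn7 high control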
SIAE primary = inhibitors of human sialic acid acetylesterase SIAE; inhibition, % at 9.66 µM; Q9HAT2; SIAE FP-Rh probe binding, fluorescence polarization; 370,000 tested, 0.69% active; AID 1053197;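 active = inhibition above a cutoff: mean of compounds within the control limits plus 3 SD of those, cut at about 17% in these data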;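 also: 0% = plate median of compound wells and 100% = probe without SIAE protein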
TCR CD3 inh = inhibitors of human TCR-CD3 interaction. TAMRA-labeled TCR probe fluorescence, biochemical. inhibition, % at 9.4 µM. 360,000 tested, 0.37% active; in the data active = inhibition above about 19%;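 also: recombinant mutant TCR 2C K166C tagged with TAMRA read by polarization; 0% = receptor in buffer alone and 100% = receptor with positive control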
HTRA1 inhibitor = HTRA1 (human) protease inhibition. Q92743. recombinant HTRA1, FP-rhodamine activity-based probe, fluorescence polarization. inhibition, % at 5.96 µM. 340,000 tested, 0.5% active; in the data active = inhibition above about 36%;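 also: 0% = enzyme with DMSO and 100% = wells lacking enzyme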
Target sequence (Q92743 whole entry, looked up): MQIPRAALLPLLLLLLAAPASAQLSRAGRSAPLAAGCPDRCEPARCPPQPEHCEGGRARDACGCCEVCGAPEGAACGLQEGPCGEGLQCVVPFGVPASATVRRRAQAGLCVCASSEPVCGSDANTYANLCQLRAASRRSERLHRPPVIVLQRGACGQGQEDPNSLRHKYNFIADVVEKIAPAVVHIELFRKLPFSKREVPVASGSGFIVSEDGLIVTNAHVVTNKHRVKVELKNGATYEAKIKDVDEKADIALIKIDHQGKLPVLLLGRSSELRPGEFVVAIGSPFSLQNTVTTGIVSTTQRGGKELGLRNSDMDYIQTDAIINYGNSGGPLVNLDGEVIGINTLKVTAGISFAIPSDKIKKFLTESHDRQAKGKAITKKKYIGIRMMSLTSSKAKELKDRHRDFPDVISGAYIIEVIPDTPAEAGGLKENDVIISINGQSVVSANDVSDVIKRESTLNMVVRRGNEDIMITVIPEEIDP
ABHD4 inh = inhibits mouse alpha/beta hydrolase domain 4 | purified mABHD4, FP-Rh probe fluorescence polarization | Q8VD66 | 370,000 tested, 0.54% active | inhibition, % at 8.92 µM;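 active = inhibition exceeding the mean over every tested compound plus 3 SD, cut at about 30% in these data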;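 also: 0% = plate median of compound wells and 100% = S159A mutant with DMSO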
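Assay system: Wild-type mouse ABHD4 protein | Medium: HEPES pH 7.0 buffer, 150 mM NaCl, 0.01% Pluronic F-127 | Incubation: Enzyme–compound pre-incubation 45 min, then probe 60 min, both 25 °C | Technique: Fluorescence polarization with parallel and perpendicular emission, 525/598 nm | Evaluation: % inhibition of FP-Rh probe binding versus controls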
An asterisk follows results filed as active; nt = no result shown; ! = not active in a repeat.

SMILES | Tn6 DDE FP | DDE Tn7 FP inh | SIAE primary | TCR CD3 inh | HTRA1 inhibitor | ABHD4 inh
CCCC1C2CN(C(C)C)CC=C2C(C#N)=C(N)C1(C#N)C#N (configuration not stated) | 1.3 | 10.6 | 23.6* | 11.0 | 10.9 | 12.7
COc1ccc2c(c(-c3ccccc3)cn2C)c1-c1ccccc1 | 5.4 | 8.7 | 14.4 | nt | nt | 8.3
Cc1ccc(-c2cc(C(=O)NN=Cc3c(O)ccc4ccccc34)[nH]n2)cc1C | 4.0 | -4.6 | 5.5 | nt | nt | 13.3
O=C1CCCC2=C1C(c1ccc(Br)cc1)c1c([nH]c(=S)[nH]c1=O)N2 (configuration not stated) | -12.6 | -3.5 | -13.1 | 0.4 | -3.6 | 1.2
CCOc1cc(CNc2ccc(O)cc2)cc(Br)c1OCc1ccccc1F | nt | nt | nt | nt | 44.4* | nt
COc1ccc(CNC(=O)C[C@H]2C[C@H](C(=O)N3CCCCC3)[C@@]3(C)c4[nH]c5cc(CCC(=O)N(C)C)ccc5c4CCN3C2=O)cc1OC | 15.8* | 7.3 | 2.2 | 0.2 | 5.1 | 3.2
COc1cc(C2Nc3cccc4cccc(c34)N2)cc(OC)c1OC(C)=O | 4.6 | 1.1 | 5.2 | 7.6 | 13.7 | 19.9
COC1=C(Br)C(=O)c2nc(C)ccc2C1=O | -5.8 | -1.0 | -7.2 | 19.1* | 15.9 | 20.9
O=C(CCc1ccccc1)N/N=C/c1cc(Br)ccc1O | 3.1 | 3.1 | 2.5 | -1.2 | -40.8 | -2.9
Cc1cc2c(=Cc3ccc(N(C)C)cc3)c3ccccc3n2[n+]1C | -16.9 | -6.5 | -74.1 | -30.1 | -20.0 | -101.4
Cc1nc2sccn2c1P(c1c(C)nc2sccn12)c1c(C)nc2sccn12 | 6.1 | -5.3 | 17.4* | 3.1 | 1.9 | -12.4
Cc1ccc(NC(=O)OCCCN2C(=O)CCC23CCC(C)CC3)cc1C (configuration not stated) | 4.0 | 4.6 | -5.9 | nt | nt | -2.2
c1ccc(CC2CCN(c3nc4ccccc4n4nnnc34)CC2)cc1 | 3.6 | 1.9 | -14.9 | 32.6* | -6.6 | 3.1
O=C(c1ccc(OCCN2CCCCC2)cc1)c1c(-c2ccc(O)cc2)sc2cc(O)ccc12 | -10.8 | -1.7 | 27.0*! | 4.1 | 7.2 | 14.4
COC(=O)C1=C(N)Oc2cc(C)n(CC3CCCO3)c(=O)c2C1c1ccccc1OC (configuration not stated) | -7.4 | 1.4 | 6.2 | 3.3 | 5.2 | 0.4
CCn1cc(C(=O)O)c(=O)c2cnc(N3CCN(C(=S)NC(=O)c4ccc(OC)cc4)CC3)nc21 | -8.1 | 2.8 | 17.4* | -8.0 | 0.9 | -2.6
CCCc1ccc(-c2cc(NC(=O)Cc3c(C)[nH]c4ccccc34)ccc2Nc2cccnc2)cc1 | -3.1 | -9.9 | 8.9 | -3.1 | nt | 25.1
CCCCCCCCNS(=O)(=O)/C=C/c1ccccc1CNC(=O)OC(C)(C)C | 3.8 | 6.3 | -3.5 | nt | nt | -18.4
CN(CCCOC(=O)c1cc2ccccc2o1)C1CN(Cc2cn(Cc3ccccc3C(F)(F)F)nn2)S(=O)(=O)C1 (configuration not stated) | -1.7 | 4.6 | -2.8 | nt | nt | -1.2
CC(=O)Nc1ccc(/C=N/Nc2nc3ccccc3[nH]2)cc1 | -0.8 | -0.5 | 4.8 | -1.6 | 6.7 | 17.9
CCOC(=O)C1=C(C)N=c2s/c(=C\c3ccc(OCC(=O)O)cc3)c(=O)n2C1c1ccccc1OC (configuration not stated) | -6.6 | 1.8 | -2.7 | -0.7 | -17.8 | -11.8
CC(CCN1CCC(C(O)(c2ccccc2)c2ccccc2)CC1)Oc1ccccc1C#N (configuration not stated) | -7.4 | -10.9 | -0.4 | nt | nt | 3.1
COC(=O)c1ccc(C2Nc3ccc(/C(C)=N/NC(=O)C(OC)c4ccccc4)cc3C3C=CCC32)cc1 (configuration not stated) | -9.0 | -8.0 | 21.8* | 1.4 | 20.8 | 14.3
O=C(Nc1cccc(C(F)(F)F)c1)OCCCN1CCC2(CCC(c3ccccc3)CC2)C1=O (configuration not stated) | 5.3 | 4.0 | 0.8 | nt | nt | -9.6
Cc1cc(O)c(C=O)c2c1C(=O)Oc1c(CO)c(O)c3c(c1O2)C(O)OC3=O (configuration not stated) | nt | nt | nt | nt | 41.1* | nt
SMILES | Tn6 DDE FP | DDE Tn7 FP inh | SIAE primary | TCR CD3 inh | HTRA1 inhibitor | ABHD4 inh
C/C(CC(=O)Nc1ccc(Cl)c(C(F)(F)F)c1)=N\NC(=O)c1cc2ccccc2cc1O | -1.7 | -6.0 | 39.6* | -3.8 | 22.1 | 14.2
O=S(=O)(Nc1cc2nc3ccccc3nc2n1Cc1ccccc1)c1ccc(Cl)cc1 | -1.6 | -7.2 | 30.1* | -5.0 | 29.4 | 8.1
Cc1ccc(C(=O)O)cc1S(=O)(=O)N1CCCC1 | 6.0 | 12.3 | -2.2 | -7.8 | 8.8 | -12.2
Brc1cc2c(cc1C1Nc3ccccc3C3C=CCC31)OCO2 (configuration not stated) | -0.2 | 0.1 | 7.7 | 6.9 | -1.7 | 4.6
Cc1cc(O)c(CN(C)C)c2c1C(=O)/C(=C/c1ccco1)O2 | -3.2 | 6.6 | 16.5 | 4.0 | -2.6 | 13.8
CN1C2=N[C@@H](c3ccccc3)CC(=O)N2/C(=C\c2ccccc2)[C@H]1c1ccccc1 | -13.3 | -2.4 | -0.9 | nt | nt | -5.7
Nc1cc(Cl)nc(N/N=C/c2ccccc2[N+](=O)[O-])n1 | -4.0 | -2.2 | 18.1* | 2.3 | 2.8 | 1.8
COC(=O)[C@H]1C[C@@]2(N3CCCCC3)c3ccccc3N(C(=O)OC(C)(C)C)[C@H]2N1C(=O)OC(C)(C)C | 0.6 | 6.5 | 1.5 | nt | nt | -5.9
O=C(Cn1nc2ccccc2n1)N/N=C/c1cc(Cl)cc([N+](=O)[O-])c1O | -0.4 | 5.6 | 2.7 | 55.7* | 15.3 | 9.2
C/C(=N\NC(=O)c1cc(O)cc(O)c1)c1ccc(NC(=O)Cc2ccccc2)cc1 | -13.0 | -0.9 | 24.1* | 41.0* | 22.6 | 27.7
COC(=O)C[C@H]1CC[C@H]2[C@H](COc3ccc(NS(=O)(=O)c4cccc(F)c4)cc3C(=O)N2C)O1 | 5.2 | -1.2 | 4.1 | nt | nt | 9.4
CCS(=O)(=O)c1ccc(N=Nc2ccc(O)c3ncccc23)c(OC)c1 | -7.7 | -2.7 | 4.3 | -2.5 | 47.4* | 21.9
Nc1ccccc1Sc1nc2ccccc2[nH]1 | 4.0 | -3.9 | 18.2* | -13.7 | -7.0 | 2.5
NC(=O)[C@H]1CC2(CC(c3cccc(NC(=O)COc4ccc(Cl)cc4)c3)=NO2)CN1C(=O)c1ccc(Cl)cc1 (some centres not stated) | 1.6 | -7.5 | -42.8 | 14.3 | -53.8 | -69.0
Cc1cc(Nc2cccc(Cl)c2)nc(NCc2ccccc2)n1 | -7.9 | -6.4 | 23.8* | 0.3 | -28.9 | 18.9
CC(C)c1ccc(S(=O)(=O)/N=C2\C=C(NS(=O)(=O)c3ccccc3)C(=O)c3ccccc32)cc1 | -6.7 | -7.3 | 7.6 | -3.9 | 8.6 | 50.8*

Bioassay records deposited in PubChem by The Scripps Research Institute Molecular Screening Center.
